Experimental data published in ChEMBL document CHEMBL1127816, “Synthesis and antiestrogenic activity of diaryl thioether derivatives” (1994).
The source made the active and inactive calls. No cut-off for these calls is given here.

Assays:
[1] = system: ZR-75-1; test: (§1) Inhibition of E2-induced proliferation of ZR-75-1 cells at 1 uM; format: functional, Homo sapiens
Procedure, shortened: (§2)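 ZR-75-1 cells (passages 90-96, kept in phenol-red-free RPMI-1640 with 10 nM E2) were plated at 10 000 cells/dish in SD medium (5% dextran-charcoal FBS, insulin) and allowed to adhere for 3 days. They were then treated for 9 days at 37 °C with compound (1 uM, ethanol vehicle 0.1%) plus E2 0.1 nM, with medium changed every 2-3 days. Read-out was DNA content. % inhibition = 100 − [(D−B)/(C−A)]×100. Done in triplicate.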

[2] = Compound was tested for percent inhibition of the Estradiol (E2) induced cell proliferation; parameters: concentration or dose not given beside the values
[3] = system: ZR-75-1; test: Stimulation of basal cell proliferation of ZR-75-1 cells at 1 uM; format: functional, Homo sapiens
Procedure, shortened: (§3)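 ZR-75-1 cells were plated at 10 000 cells/dish in phenol-red-free SD medium (5% dextran-charcoal FBS) and allowed to adhere for 3 days. Compound was added at 1 uM without E2 (controls received 0.1% ethanol). Cells were incubated for 9 days at 37 °C with medium renewed every 2-3 days. Basal proliferation was read as DNA content (ng/dish). Done in triplicate.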

[4] = molecular target: T1, Estrogen receptor (Rattus norvegicus) (UniProt P06211+Q62986); test: Relative binding affinity (RBA) on estrogen receptor was measured by in vitro using cytosol from the immature rat uterus; format: protein assay
Procedure, shortened: (§4)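 Competitive displacement of [3H]estradiol from estrogen receptor. Incubation was 3 h at 25 °C. Nonspecific binding was defined with 1000 nM unlabeled estradiol. RBA = 100 × IC50(estradiol)/IC50(compound), with estradiol set at 100%.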

[5] = Antiestrogenic activity against Estradiol (E2) induced cell proliferation; parameters: concentration or dose not given beside the values
[6] = system: ZR-75-1; test: as §1; format: functional, Homo sapiens; procedure, shortened: as §2; remark: listed apart in the source
[7] = molecular target: T2, Estrogen receptor (Homo sapiens) (UniProt Q92731+P03372); test: Ability to inhibit E2-induced proliferation of ZR-75-1 cells at a dose of 1 uM; format: functional, cell-based; procedure, shortened: as §2
[8] = molecular target: T2, Estrogen receptor (Homo sapiens); test: Ability to stimulate the basal cell proliferation of ZR-75-1 cells at a dose of 1 uM; format: functional, cell-based; procedure, shortened: as §3
[9] = molecular target: T1, Estrogen receptor (Rattus norvegicus); test: Relative binding affinity (RBA) on estrogen receptor was measured by in vitro using cytosol from the immature rat uterus; N means no binding observed; format: protein assay; procedure, shortened: as §4
[10] = Percent inhibition of Estradiol (E2) induced cell proliferation; parameters: scale not given: the % may be the effect or the level left

Row | Activity [2] | RBA [4] | Activity [5] | DNA content per dish (cell proliferation) ((ng of DNA) dish-1) [7] | Binding ((ng of DNA) dish-1) [8] | relative binding affinity (RBA) [9] | Activity [10] | Compound | Binding [1] | Binding [3] | Binding [6]
1 | 94% | 1.2% | 103% |  |  |  |  | CCCCN(C)C(=O)CCCCCCCCCCC1Cc2cc(O)ccc2[C@H]2CC[C@]3(C)[C@@H](O)[C@H](Cl)C[C@H]3[C@H]12 (stereo partly drawn) | 1403 (ng of DNA) dish-1 | 679 (ng of DNA) dish-1 | 662 (ng of DNA) dish-1
2 |  |  | 57% | 1010 | 741 | inactive |  | CCCCN(C)C(=O)CCSC(Cc1ccc(OC)cc1)c1ccc(OC)cc1 (stereo not drawn) |  |  | 
3 | 80% | 0.01% |  | 1390 | 1150 |  |  | CCCCN(C)C(=O)CCCCCCCCCCSC(Cc1ccc(O)cc1)c1ccc(O)cc1 (stereo not drawn) |  |  | 
4 |  | 0.05% | 66% | 915 | 698 |  |  | CCCCN(C)C(=O)CCCCCCCSC(Cc1ccc(O)cc1)c1ccc(OC)cc1 (stereo not drawn) |  |  | 
5 |  |  | 64% | 1020 | 789 | inactive |  | CCCCN(C)C(=O)CCSC(Cc1ccc(OCc2ccccc2)cc1)c1ccc(OC)cc1 (stereo not drawn) |  |  | 
6 |  |  | 42% | 1120 | 749 |  |  | CCCCN(C)C(=O)CCCCCCCCCCSC(Cc1ccc(OCc2ccccc2)cc1)c1ccc(OC)cc1 (stereo not drawn) |  |  | 
7 | 40% | 0.01% |  | 2600 | 1890 |  |  | CCCCN(C)C(=O)CCSC(Cc1ccc(O)cc1)c1ccc(O)cc1 (stereo not drawn) |  |  | 
8 |  |  | 8% | 1320 | 733 | inactive |  | CCCCN(C)C(=O)CCCCCCCCCCSC(Cc1ccc(O)cc1)c1ccc(OC)cc1 (stereo not drawn) |  |  | 
9 | 44% | 0.01% |  | 2070 | 1410 |  |  | CCCCN(C)C(=O)CCCCCCCSC(Cc1ccc(O)cc1)c1ccc(O)cc1 (stereo not drawn) |  |  | 
10 |  |  | 56% | 1070 | 791 | inactive |  | CCCCN(C)C(=O)CCCCCCCSC(Cc1ccc(OCc2ccccc2)cc1)c1ccc(OC)cc1 (stereo not drawn) |  |  | 
11 |  | 0.01% | 66% | 902 | 684 |  |  | CCCCN(C)C(=O)CCSC(Cc1ccc(O)cc1)c1ccc(OC)cc1 (stereo not drawn) |  |  | 
12 |  |  | 55% | 1090 | 807 | inactive |  | CCCCN(C)C(=O)CCCCCCCCCCCSC(Cc1ccc(O)cc1)c1ccc(OC)cc1 (stereo not drawn) |  |  | 
13 |  |  | 13% | 1350 | 800 | inactive |  | CCCCN(C)C(=O)CCCCCCCCCCCSC(Cc1ccc(OC)cc1)c1ccc(OC)cc1 (stereo not drawn) |  |  | 
14 |  |  | 41% | 1100 | 725 | inactive |  | COc1ccc(C(Cc2ccc(OCc3ccccc3)cc2)SCCCCCCCCCCCO)cc1 (stereo not drawn) |  |  | 
15 |  | 0.01% |  | 2050 | 1440 |  | 49% | CCCCN(C)C(=O)CCCCCSC(Cc1ccc(O)cc1)c1ccc(O)cc1 (stereo not drawn) |  |  | 
16 |  |  | 36% | 1150 | 746 | inactive |  | CCCCN(C)C(=O)CCCCCCCSC(Cc1ccc(OC)cc1)c1ccc(OC)cc1 (stereo not drawn) |  |  | 
17 | 31% | 0.02% |  | 1280 | 839 |  |  | COc1ccc(C(Cc2ccc(O)cc2)SCCCCCCCCCCCO)cc1 (stereo not drawn) |  |  | 
18 | 42% | 0.02% |  | 2230 | 1540 |  |  | OCCCCCCCCCCCSC(Cc1ccc(O)cc1)c1ccc(O)cc1 (stereo not drawn) |  |  | 
